Measured values reported in the EternaBench riboswitch data.

System: MS2 coat protein
Test: apparent Kd, MS2 coat protein; higher = weaker binding; RNA-MaP array; FMN 200 µM where present
Procedure, shortened: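 The apparent Kd is reported as the median of filtered per-cluster binding-curve fits. To get these curves, designs transcribed by stalled E. coli RNA polymerase on Illumina sequencing-chip clusters were titrated with SNAP-549-labelled MS2 coat protein from 0.7 or 1.5 nM, doubling to 3 µM. Titrations were run without and then with constant ligand in 100 mM Tris-HCl pH 7.5, 80 mM KCl, 4 mM MgCl2, BSA, DTT, yeast tRNA and Tween-20, and green signal was normalised to red-channel RNA signal and control-cluster median Fmax.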

[1] = designed as: OFF switch for flavin mononucleotide, no ligand
[2] = ligand present: flavin mononucleotide, designed as: OFF switch for flavin mononucleotide
[3] = designed as: ON switch for flavin mononucleotide, no ligand
[4] = ligand present: flavin mononucleotide, designed as: ON switch for flavin mononucleotide

Sequence	apparent Kd [1] [nM]	apparent Kd [2] [nM]	apparent Kd [3] [nM]	apparent Kd [4] [nM]
GAGCAGGAAGGAUAUACAUGAGGAUCACCCAUGUACCAUCAAGGCUUUGAUUUUCACGGUAGAAGGUCCCAAUA	40.3	51.4		
GAGCGAAAGCUCAAUGUCGAUAGCAGAAGGACAUGAAAACAUGAAAUAACAUGAGGAUCACCCAUGUAGGAUAUGCUAUCGACU	17.9	279		
GAGCGAAAGCUCAAUGUCGAUAGCAGAAGGGCAUGAAAACAUGAAAACACAUGAGGAUCACCCAUGUAGGAUAUGCUAUCGACU	10.6	17.6		
GAGCGAGGGACAGGAUAUGCGGCGAAACUCUCCGCAGAAGGGUCGACAUGAGGAUCACCCAUGUCCUUACGCUCCAAGUAGAGG			132	397
GAGGAACAUGAGGAUCACCCAUGUGAGGAUAUGCAUAGCGAGGUAGUAGAAGUUGAAUGCAGAAGGUACACGGA	36	30.3		
GAGGACUGUAAAUAAGUAGAAAUACAUGAGGAUCACCCAUGUAAGGAUAUCGUCAGGAAUACUGACGAGAAGGUACAUCAGUCC	14.5	18.1		
GAGUAGUUGAAAGGAUAUGCAUUGUUAUAGAAUGCAGAAGGUUCUAACAUGAGGAUCACCCAUGUAGGACUAUUCCUGUGUAUC			12.1	9.82
GAGUUACAUGAGGAUCACCCAUGUUGUUUUGGAUAAGGAUAUAUGGUAGGAAGAGGAAUGAUAGAAGGUAUUAGGG			29.9	28.3
GAUAGAGAGCAGGAUAUCAUAGAAAUGUAUGAAUGAGAAGGGCUCACAUGAGGAUCACCCAUGUGGUCCUAGAU	25.8	236		
GAUAUGUUAGGAUAUCGGAAAACGGCCCACUGGCACGGAAGCGAGAAGGGACAUGAGGAUCACCCAUGUGAAAG	48.1	31.4		
GAUAUUUUUUGAGGAUAUUCAUACACUGUAUACGGAGAAGGCAAACAAUCAUGAGGACAUGAGGAUCACCCAUGUUGUGACCAU			19.5	13.5
GAUCAACAUGAGGAUCACCCAUGUGAGGAUAUGAUACUAUGUACUUCGGUACAUAGUAUCAGAAGGCAUGUGAA	78.1	111		
GAUCCACAUGAGGAUCACCCAUGUCAGGAUAUGAUACUAUGUACUUCGGUACAUAGUAUCAGAAGGGACAGAUC	168	108		
GAUCCACAUGAGGAUCACCCAUGUGAGGAUAUGAUACUAUGUACUUCGGUACAUAGUAUCAGAAGGCACAUUGA	114	65.9		
GAUCCACAUGAGGAUCACCCAUGUGAGGAUAUGAUACUAUGUACUUCGGUACAUAGUAUCAGAAGGCACGGGUC	84.1	206		
GAUCCACAUGAGGAUCACCCAUGUGAGGAUAUGUUGUUAGCUUUUUGCCGUAAGCCAUAUAGAAGGCACGGGUG	20.1	22.3		
GAUCCGUCCUAGAAGGCCAUUCAACAUGAGGAUCACCCAUGUGCGAACUGGAGGAUAUAGGUGGGAUAGGCCUAGGGCCCGGUC			9.38	6.12
GAUCGACCUGAGAAGGCACAUGAGGAUCACCCAUGUUGAACCAUACAUGCCACAAAGUGGCAAUGUGAGGAUAUCAGGUCGAUC	6.54	12.1		
GAUGAGGUAGGAUAUACGAUAAUAUAGGGUAGAUAUAUAACACAUGAGGAUCACCCAUGUAGAAGGACCAGUAC	38.6	61.1		

Sequence	apparent Kd [1] [nM]	apparent Kd [2] [nM]	apparent Kd [3] [nM]	apparent Kd [4] [nM]
GAUGGACAUGAGGAUCACCCAUGUAAGGAUAUUGAUUGUGGCUAUAAAUGGUUACGGUCGAGAAGGUACUCGUC	82.2	78.8		
GAUUACAAGUAAGGAUAUGUAUAUGAAACAUAUACAGAAGGUACAUGAGGAUCACCCAUGUUCUUGCAGCGCGAAUAUGUAAUC	17.1	21.1		
GAUUAUAAGUAAGGAUAUGUAUAUGAAACAUCUACAGAAGGUACAUGAGGAUCACCCAUGUUCUUGCAGCGUGACUAUGUAAUC	24	27.9		
GAUUCACAUGAGGAUCACCCAUGUCGUUAUAUGGGAGGAUAUACGUGGACCGUAGUCCGCGUAGAAGGCCUAAUUG			378	81.2
GAUUGACAUGAGGAUCACCCAUGUGAGGAUAUCGGCCGGACCUUGUUAGCUUCCAUCGUGAGAAGGCACAUAGG	30.4	31.5		
GAUUGAGAGCAGGAUAUCAUAGAAAUGUAUGAAUGAGAAGGGCUCACAUGAGGAUCACCCAUGUGGUCCUAGAU	27.2	171		
GAUUUCGCAUGAGGAUAUGCUCCCGUUUCGGGAGCAGAAGGCAUGUCAUUAGACAUGAGGAUCACCCAUGUAGUUAAGAUUGAA			378	15.7
GAUUUGUGACAAUUACAUGAGGAUCACCCAUGUUGUAGUAUGCAGGAUAUGUGGUAUAUUAUUUAACAGAAGGGCAAUAAUUUU			98	46.4
GAUUUGUGAGGAUAUACAUGAGGAUCACCCAUGUGUGUCCAUACGCGUGAGUCUUCGUGUAGAAGGCGCGGGUC	15.5	15.9		
GCAAAGCCUGACAUGAGGAUCACCCAUGUUAGAUUGUUAUGUCAGGAUAUUGUCUAGAAACUAGACAAGAAGGGAUGCUUUGCA			463	27.3
GCACAUUUGUAAGGAUAUACAACAUGAGGAUCACCCAUGUGUUGGAAUUUAGUAGAAGGUACAGACAUGAGUAUCACUUUUGUA			72.7	51.9
GCACGACAUGUAGGAUAUCGAGCGCCGAGCGCUCGAGAAGGACAUGAGGAUCACCCAUGUAUUCUGAGUGAGCGAGGUCGUGCA	45.7	393		
GCACGAUCCUCAGGAUAUCACUGAAACAUGAGGAUCACCCAUGUGCGCAGAUGAGAAGGGAGGACUCCGUCUGACUAAAUGUUA			109	10.6
GCACGGCGUGUAGGAUAUGCAUAGCAUUGCUAUGCAGAAGGACAUGAGGAUCACCCAUGUAUGUAUUCCAUACAUUUCCCGUGC	6.42	7.31		
GCACUGGAUGUAGGAUAUCAGGACGAUAAGUCCUGAGAAGGACAUGAGGAUCACCCAUGUGUUAAAACCAGUGCAUAUAAUAUA	13.8	20.6		
GCACUUAAAAUUGAACCGUUUCGAACAUGAGGAUCACCCAUGUAGGAUAUGCUAAUAGUAUUGAAGCAGAAGGACAAUAAGUGC	6.17	5.99		
GCACUUAAGUUAGGAUAUGGAUCGGAAAACGAUCCAGAAGGAAUAUGGGAACAUGAGGAUCACCCAUGUUCCACAGACAAGUGC			47.5	24.4
GCACUUACGUUAGGAUAUGGAUCGGAAAACGAUCCAGAAGGAAUAUGGGAACAUGAGGAUCACCCAUGUUCCGCAGACAAGUGC			96.5	39
GCACUUUUAUUUUAACCGUUUCGAACAUGAGGAUCACCCAUGUAGGAUAUGCUAAAAGUUGUGAUGCAGAAGGACAUUAAGUGC	7.15	7.29		

Sequence	apparent Kd [1] [nM]	apparent Kd [2] [nM]	apparent Kd [3] [nM]	apparent Kd [4] [nM]
GCAGAUCACGUGAGGAUAUCGUCUACCUCGGUAGUCGAGAAGGCACAUGAGGAUCACCCAUGUGAGUGUUCUGC	20.1	19.5		
GCAGCAAUCUUUAACAUGAGGAUCACCCAUGUCGAGAGAUAUGAGGAUAUGCAUCUGAAGAAGAUGCAGAAGGCAUUGUGCUGC			6.26	5
GCAGCAUAAAUUAUACAUGAGGAUCACCCAUGUUACAUGUGUAAGGAUAUUGAGGUUAUUAUUGGCAAGAAGGUACAAUGCUGC			15.2	8.57
GCAGCGCAUGUAGGAUAUCGGUCAGUUUCUGAUCGAGAAGGACAUGAGGAUCACCCAUGUAAAUUACCGACUUUGUCGGGCUGC	10.2	39.2		
GCAGCGUAUGUAGGAUAUCGGUCAGAUUCUGAUCGAGAAGGACAUGAGGAUCACCCAUGUAAAUUACCGACUUUGUCGGGCUGC	6.73	8.18		
GCAGCUAAUAUUAUACAUGAGGAUCACCCAUGUUACAUGAGUAAGGAUAUUGAUGAUUAUAUAAACAAGAAGGUACGAAGCUGC			14.9	7.85
GCAGCUCCUGACAUGAGGAUCACCCAUGUUUAAUUAUUAAAUCAGGAUAUCCUUUCGAAACGAAAGGAGAAGGGAUAAGCUGCU			4.81	4.94
GCAGGAUAAGUGAGGAUAUACCUAUGGAUACAUAGGUAGAAGGUACAUGAGGAUCACCCAUGUUCCUCACCUGC	9.54	10.1		
GCAGGAUAAGUGAGGAUAUACCUCUGGAUACAGAGGUAGAAGGCACAUGAGGAUCACCCAUGUCUAUCACCUGC	16	41.3		
GCAGGUUAAGUCAGGAUAUACCUAUGGAUACAUAGGUAGAAGGGACAUGAGGAUCACCCAUGUGUCUCGCCUGC	87.8	148		
GCAGUAAAUAAAUGCACAUGAGGAUCACCCAUGUGGGAGGCACAGGAUAUCGCAUCAUAGCGGUGCGAGAAGGGUGAUAAUCUC			346	72.3
GCAGUAAAUAAAUGCACAUGAGGAUCACCCAUGUGGGAGGCACAGGAUAUCGUAUCAUAGUGGUACGAGAAGGGUGAUAAUCUC			425	84.4
GCAUCCAAUGUGAGGAUAUACCUCUGGAUACAGAGGUAGAAGGCACAUGAGGAUCACCCAUGUUACUAGGAUGC	20.8	44.4		
GCAUGCGUUCGAGGAUAUCGGUGAGAAACGGAACGAGAAGGCGAUAGAAUGUCUCAUCUUAUGAACAUGAGGAUCACCCAUGUA			32.7	31.6
GCAUGCUCCGAGGAUAUCGAAGCUAAUUAUGCACGAGAAGGCGGAACAUGAGGAUCACCCAUGUGAUGCCUAAA		29.4		
GCAUGUAAGUAGAAGGGCAGAUAUUUUGAUACUGCAGGAUAUGCAGAAUCAUAUCCACAUGAUAACAUGAGGAUCACCCAUGUA	32.7	25.6		
GCAUUUAAUACAGGAUAUGUAAGUAUACAUUAGAUUGGUAUAGUCACAACAACAGAAGGGUAGAACAUGAGGAUCACCCAUGUA			97.3	62.9
GCCAGAGCAGGAUAUCUAUAUUAUCACAUGAGGAUCACCCAUGUCCAGCGAAAGCUGGAGGGAGAAGGGCUCUGGC	73.2	33.8		
